According to ChEMBL document CHEMBL1137781, “Synthesis and preclinical evaluation of novel PET probes for P-glycoprotein function and expression” (J Med Chem, 2009):

What was measured:
Heart [1] = test: Biodistribution in 50 mg/kg cyclosporin A pretreated Wistar rat heart at 27+/-2 MBq, iv after 80 mins; type: ADME, organism-based; set-up: dose 50 mg/kg, route intravenous; conditions: in vivo
Hippocampus [2] = test: Biodistribution in Wistar rat hippocampus at 40+/-4 MBq, iv after 80 mins; type: ADME, organism-based; conditions: in vivo
Procedure, shortened: (§1)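 Male Wistar rats (12 h light/dark, chow ad libitum) were fitted with a femoral arterial cannula under isoflurane. They were pretreated via tail vein with saline, cyclosporin A (50 mg/kg), or nonradioactive tracer compound (15 mg/kg; 10 mg/mL in saline with 35% ethanol). The 11C tracer was then given via penile vein, followed by 76 min microPET. Animals were then terminated; excised tissues were weighed and gamma-counted with decay correction. Values are SUVs (tissue MBq/g × body weight g / injected MBq).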

Ileum [3] = test: Biodistribution in 50 mg/kg cyclosporin A pretreated Wistar rat ileum at 27+/-2 MBq, iv after 80 mins; type: ADME, organism-based; set-up: dose 50 mg/kg, route intravenous; conditions: in vivo
Bone [4] = test: Biodistribution in Wistar rat bone at 40+/-4 MBq, iv after 80 mins; type: ADME, organism-based, Bone element; conditions: in vivo
[5] = Biodistribution in Wistar rat frontal cortex at 40+/-4 MBq, iv after 80 mins; type: ADME, organism-based; conditions: in vivo; procedure, shortened: as §1
Plasma [6] = test: Biodistribution in Wistar rat plasma at 40+/-4 MBq, iv after 60 mins; type: ADME, organism-based; conditions: in vivo, 1 h
Rattus norvegicus = test: AUC in 50 mg/kg cyclosporin A pretreated Wistar rat at 27+/-2 MBq, iv; type: ADME, organism-based, Plasma; set-up: dose 50 mg/kg, route intravenous; conditions: in vivo
Procedure, shortened: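 Male Wistar rats with a femoral arterial cannula placed under isoflurane. Saline or cyclosporin A (50 mg/kg, commercial solution) given via tail vein, then the [11C] tracer via penile vein. Dynamic microPET over the brain for 76 min, with 14 arterial samples to 60 min. Plasma counted in a γ counter. AUC of whole-brain or plasma SUV over 0-60 min.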

[7] = Biodistribution in Wistar rat parietal/temporal/occipital cortex at 40+/-4 MBq, iv after 80 mins; type: ADME, organism-based; conditions: in vivo; procedure, shortened: as §1
Kidney = test: Biodistribution in Wistar rat kidney at 40+/-4 MBq, iv after 80 mins; type: ADME, organism-based; conditions: in vivo; procedure, shortened: as §1
Cerebellum = test: Biodistribution in Wistar rat cerebellum at 40+/-4 MBq, iv after 80 mins; type: ADME, organism-based; conditions: in vivo
Plasma [8] = test: Biodistribution in Wistar rat plasma at 40+/-4 MBq, iv after 80 mins; type: ADME, organism-based; conditions: in vivo
Ileum [9] = test: Biodistribution in Wistar rat ileum at 40+/-4 MBq, iv after 80 mins; type: ADME, organism-based; conditions: in vivo; procedure, shortened: as §1
Brain = test: Biodistribution in 50 mg/kg cyclosporin A pretreated Wistar rat brain at 27+/-2 MBq, iv after 25 mins; type: ADME, organism-based; set-up: dose 50 mg/kg, route intravenous; conditions: in vivo
Procedure, shortened: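 Male Wistar rats pretreated with saline or cyclosporin A (50 mg/kg, tail vein), then given the [11C] tracer via penile vein. Dynamic microPET with a whole-brain 3D ROI. SUV read from the time-activity curve at 25 min, assuming 1 g/mL tissue density. Mean ± SEM.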

Bone [10] = test: Biodistribution in 50 mg/kg cyclosporin A pretreated Wistar rat bone at 27+/-2 MBq, iv after 80 mins; type: ADME, organism-based, Bone element; set-up: dose 50 mg/kg, route intravenous; conditions: in vivo
Procedure, shortened: (§2)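 Male Wistar rats pretreated via tail vein with saline or cyclosporin A (50 mg/kg, commercial solution), then given the [11C] tracer via penile vein. After microPET scanning the anesthetized rats were killed. Tissues were excised and weighed, and blood was centrifuged into plasma and cells. γ counting with decay correction. Results as SUV (tissue MBq/g × body weight/injected dose).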

[11] = Biodistribution in Wistar rat fat at 40+/-4 MBq, iv after 80 mins; type: ADME, organism-based, Adipose tissue; conditions: in vivo; procedure, shortened: as §1
Hippocampus [12] = test: Biodistribution in 50 mg/kg cyclosporin A pretreated Wistar rat hippocampus at 27+/-2 MBq, iv after 80 mins; type: ADME, organism-based; set-up: dose 50 mg/kg, route intravenous; conditions: in vivo
Striatum = test: Biodistribution in Wistar rat striatum at 40+/-4 MBq, iv after 80 mins; type: ADME, organism-based; conditions: in vivo
[13] = Biodistribution in Wistar rat red blood cells at 40+/-4 MBq, iv after 80 mins; type: ADME, organism-based, Erythrocyte; conditions: in vivo
[14] = Biodistribution in 50 mg/kg cyclosporin A pretreated Wistar rat amygdala at 27+/-2 MBq, iv after 80 mins; type: ADME, organism-based; set-up: dose 50 mg/kg, route intravenous; conditions: in vivo; procedure, shortened: as §2
[15] = Biodistribution in 50 mg/kg cyclosporin A pretreated Wistar rat cingulate cortex at 27+/-2 MBq, iv after 80 mins; type: ADME, organism-based; set-up: dose 50 mg/kg, route intravenous; conditions: in vivo; procedure, shortened: as §2
Liver = test: Biodistribution in Wistar rat liver at 40+/-4 MBq, iv after 80 mins; type: ADME, organism-based; conditions: in vivo; procedure, shortened: as §1
Heart [16] = test: Biodistribution in Wistar rat heart at 40+/-4 MBq, iv after 80 mins; type: ADME, organism-based; conditions: in vivo; procedure, shortened: as §1
[17] = Biodistribution in 50 mg/kg cyclosporin A pretreated Wistar rat frontal cortex at 27+/-2 MBq, iv after 80 mins; type: ADME, organism-based; set-up: dose 50 mg/kg, route intravenous; conditions: in vivo
Duodenum = test: Biodistribution in 50 mg/kg cyclosporin A pretreated Wistar rat duodenum at 27+/-2 MBq, iv after 80 mins; type: ADME, organism-based; set-up: dose 50 mg/kg, route intravenous; conditions: in vivo; procedure, shortened: as §2
[18] = Biodistribution in Wistar rat entorhinal cortex at 40+/-4 MBq, iv after 80 mins; type: ADME, organism-based; conditions: in vivo; procedure, shortened: as §1
Pancreas = test: Biodistribution in 50 mg/kg cyclosporin A pretreated Wistar rat pancreas at 27+/-2 MBq, iv after 80 mins; type: ADME, organism-based; set-up: dose 50 mg/kg, route intravenous; conditions: in vivo
[19] = Biodistribution in 50 mg/kg cyclosporin A pretreated Wistar rat parietal/temporal/occipital cortex at 27+/-2 MBq, iv after 80 mins; type: ADME, organism-based; set-up: dose 50 mg/kg, route intravenous; conditions: in vivo
[20] = Biodistribution in 50 mg/kg cyclosporin A pretreated Wistar rat fat at 27+/-2 MBq, iv after 80 mins; type: ADME, organism-based, Adipose tissue; set-up: dose 50 mg/kg, route intravenous; conditions: in vivo; procedure, shortened: as §2

Compound `COc1cc2c(cc1OC)CN(CCCC1CCCc3c(O[11CH3])cccc31)CC2` (stereo not drawn) has an SUV (Heart [1]) of 0.34, an SUV (Hippocampus [2]) of 0.3 and an SUV (Ileum [3]) of 1.1. For the same compound, the SUV (Bone [4]) was 0.28, the SUV [5] was 0.36 and the SUV (Plasma [6]) was 0.34. It also gave an AUC (Rattus norvegicus) of 97%, an SUV [7] of 0.36 and an SUV (Kidney) of 1.45. For the same compound, the SUV (Cerebellum) was 0.5, the SUV (Plasma [8]) was 0.29 and the SUV (Ileum [9]) was 1.27. It also gave an SUV (Brain) of 2.17, an SUV (Bone [10]) of 0.26 and an SUV [11] of 0.36. The SUV (Hippocampus [12]) was 0.86, the SUV (Striatum) was 0.31 and the SUV [13] was 0.18. It also gave an SUV [14] of 1.07, an SUV [15] of 0.88 and an SUV (Liver) of 3.27. The SUV (Heart [16]) was 0.37, the SUV [17] was 1.06 and the SUV (Duodenum) was 2.58. The SUV [18] was 0.35, the SUV (Pancreas) was 2.91 and the SUV [19] was 1.04. For the same compound, the SUV [20] was 0.31.
